Source: PubChem BioAssay (several laboratories)
Beta2AR agonist: human beta-2 adrenergic receptor agonism by FAP; Am2.2-beta2AR cells, FAP receptor internalization, flow cytometry; response, % (no concentration beside the values); 340,000 tested, 0.43% active; AID 504454;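 active = response above a set limit, near 3 SD of response in nonfluorescent compounds, cut at about 42% in these data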
Target sequence (P07550 whole entry, looked up): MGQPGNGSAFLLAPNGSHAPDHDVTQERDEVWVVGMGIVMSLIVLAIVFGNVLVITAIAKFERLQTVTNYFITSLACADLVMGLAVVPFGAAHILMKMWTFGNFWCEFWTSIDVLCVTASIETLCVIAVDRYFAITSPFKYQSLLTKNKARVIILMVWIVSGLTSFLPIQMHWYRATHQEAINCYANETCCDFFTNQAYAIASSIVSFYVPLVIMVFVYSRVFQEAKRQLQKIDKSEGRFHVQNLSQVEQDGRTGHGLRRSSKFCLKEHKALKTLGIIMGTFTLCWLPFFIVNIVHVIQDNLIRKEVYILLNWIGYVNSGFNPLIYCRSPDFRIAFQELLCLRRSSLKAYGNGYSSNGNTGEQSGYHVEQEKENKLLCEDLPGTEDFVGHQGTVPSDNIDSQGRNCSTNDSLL
T cell modulator: modulates CD8 T cell binding to vesicles | AID 2052 | 330,000 tested, 0.068% active | response (vesicle binding), % at 7 µM | 2C CD8+ T cell-vesicle binding, flow cytometry; hits give low values;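 active = response, share of CD8 T cells binding vesicles, and their 90th percentile fluorescence all below set limits, cut at about 80% in these data, passing the limit was not always enough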;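 note: values below 100% mean blocked vesicle binding to the CD8+ T cells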
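Assay system – 2C mouse CD8+ T cells · Also added – QL9-loaded Drosophila micro-vesicles · Timing – Cell–vesicle co-incubation 1.5 h at 37 °C, staining 20 min on ice · Signal – flow cytometry of vesicle-bound cells · Measure – percent CD8+ FL2 mean versus row control · Controls – Peptide-free naked vesicles (low) and QL9 vesicles with 0.7% DMSO vehicle (high)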
rCAG binder: binds r(CAG) RNA repeats; 370,000 tested, 1.3% active; AID 651821; inhibition, % at 3 µM; r(CAG) RNA repeat, TO-PRO-1 dye displacement fluorescence;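 active = inhibition above the plate cutoff, the mean of all test compounds on that plate plus 3 SD, cut at about 35% in these data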;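 note: 0% = DMSO alone and 100% = 100 µM mitoxantrone as full dye displacement; higher means more dye released from RNA so lower well fluorescence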
MPTP inh: permeability transition pore inhibition; AID 602449; isolated mouse mitochondria, Ca2+ swelling absorbance, 30 min; 360,000 tested, 1.4% active; inhibition, % at 10 µM;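 active = inhibition of 50% or more, scaled per plate between neutral and stimulator controls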;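 note: 0% = DMSO wells given calcium and 100% = 1 mM EGTA wells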
V-ATPase pH: regulators of yeast V-ATPase proton transport. S. cerevisiae, pHLuorin cytosolic pH fluorescence. response, % at 10 µM. 350,000 tested, 0.37% active. AID 504577; in the data active = response mostly above about 7.3%, no sharp cut-off; inactive = mostly below about 5.4%; note: actives read high
Granule exo inh: blocks lytic granule exocytosis. TALL-104 LAMP-1 surface exposure, flow cytometry; cells stimulated with thapsigargin and PMA. inhibition, % at 10 µM. 360,000 tested, 0.66% active. AID 651702;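 active = inhibition above about 55%, limit read from the data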
rCAG binder conf: r(CAG) RNA repeat binding, confirmation; shares compounds with rCAG binder; TO-PRO-1 dye displacement fluorescence; inhibition, % at 3 µM; 4,300 tested, 70% active; AID 652065;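 active = inhibition above a per-plate cutoff, the mean inhibition of sample wells plus 3 SD, cut at about 35% in these data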;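 note: loss of TO-PRO-1 fluorescence as compound displaces dye from 1x1 AA loop RNA; 0% = DMSO only wells and 100% = 100 µM mitoxantrone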
DNA CAG counter: disrupts DNA CAG TO-PRO-1 complex, flagging rCAG hits. shares compounds with rCAG binder. d(CAG) DNA oligo TO-PRO-1 dye displacement, fluorescence. inhibition, % at 3 µM. 4,300 tested, 94% active. AID 652068;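 active = inhibition above its plate's cutoff, the mean test-well inhibition plus 3 SD, cut at about 4.8% in these data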;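 note: 0% = DNA dye mix with DMSO and 100% = 100 µM mitoxantrone; hits displace the dye from DNA and so lower well fluorescence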
* = called active by the depositor; / = no result shown. This is a sample that favours compounds with a hit; in the whole collection about 3.8% have one here.

SMILES	Beta2AR agonist	T cell modulator	rCAG binder	MPTP inh	V-ATPase pH	Granule exo inh	rCAG binder conf	DNA CAG counter
Cc1ccc(OCC(=O)Nc2ccc(C(=O)Nc3ccccc3C(=O)O)cc2)cc1C	/	/	51*	1	-1	-3	80*	45*
O=C(Nc1nnc(C2CC2)o1)c1ccc(S(=O)(=O)N2CCCc3ccccc32)cc1	13	270	36*	-24	-4	1	32	11*
O=C(O)C1CCN(C(=O)c2ccccc2N2C(=O)[C@@H]3Cc4c([nH]c5ccccc45)C(c4cccc(Cl)c4)N3C2=O)CC1 (stereo partly drawn)	-3	377	38*	0	1	-2	47*	14*
CCCN1CCCCC(NC(=O)c2ccc(Cl)cc2Cl)C1=O (stereo not drawn)	/	/	1	/	/	/	/	/
CN(C(=O)CNC(=O)c1ccccc1OCC(=O)Nc1ccc(Br)cc1)c1ccccc1	/	/	2	/	/	/	/	/
CCCCNS(=O)(=O)CC1NCc2ccc(C)cc21 (stereo not drawn)	/	/	6	/	/	/	/	/
O=C1c2cc(O)cc(O)c2C(=O)c2c1cc(O)c([C@@H](CO)CCO)c2O	-3	305	53*	5	-2	1	44*	19*
COc1cccc(/C=C2\SC(=S)N(NS(=O)(=O)c3ccc(C)cc3)C2=O)c1OC	5	301	75*	2	1	-11	66*	28*
